In ChEMBL document CHEMBL1130838, “N-[4-(1,1'-biphenyl)methyl]-4-(4-thiomorpholinylmethyl) benzenamines as non-oxazolidinone analogues of antimycobacterial U-100480” (1998):
Values after ≈ are worked out from the molar mass of the structure shown.

Experiments:
[1] = system: Vero; assay: Minimal toxic dose that induced a reduction of 50% of cell growth in Vero cell line […]; assay type: functional, Chlorocebus sabaeus
Procedure, shortened: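 VERO monolayers in Dulbecco's modified MEM with 2% fetal calf serum were seeded at 9'10⁴ cells per well in six-well plates. Compounds, dissolved in DMSO at 10 mg/mL initially, were added after 24 h. Five days later, cells were trypsinised and counted in a Neubauer chamber. MTD50 was the concentration giving 50% growth reduction versus control.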

[2] = system: Mycobacterium tuberculosis; assay: In vitro minimum inhibitory concentration against Mycobacterium tuberculosis CIP 103471 was determined; assay type: functional
Procedure, shortened: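 Broth microdilution in Middlebrook 7H9 with 10% ADC. DMSO stocks were filter-sterilised (0.2 μm nylon), then serially diluted 2-fold in water. Tubes were incubated at 37°C for 10-15 days alongside a drug-free control. MIC was the lowest concentration with no visible turbidity.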

[3] = system: Mycobacterium marinum; assay: In vitro cytotoxicity against Mycobacterium marinum (CIP 6423) was determined; assay type: functional
Procedure, shortened: (§1)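 Broth microdilution in Middlebrook 7H9. Stocks were made in DMSO and filter-sterilized (0.2 μm), then serially diluted 2-fold in water. Tubes were incubated at 37°C for 10-15 days, with a drug-free control tube in each experiment. MIC (μg/mL) is the lowest concentration giving no visible turbidity.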

[4] = system: Mycobacterium gordonae; assay: In vitro cytotoxicity against Mycobacterium gordonae (CIP 6427) was determined; assay type: functional; procedure, shortened: as §1
[5] = system: Mycolicibacterium smegmatis; assay: In vitro cytotoxicity against Mycobacterium smegmatis CIP (103599) was determined; assay type: functional; procedure, shortened: as §1
[6] = system: Mycobacterium avium; assay: In vitro cytotoxicity against Mycobacterium avium (CIP 103317) was determined; assay type: functional
[7] = system: Mycobacterium avium; assay: In vitro cytotoxicity against Mycobacterium avium (CIP 103317) was determined

Compound | MTD50 [1] | MIC [2] | MIC [3] | MIC [4] | MIC [5] | MIC [6] | MIC [7]
O=C(Nc1ccc(CN2CCSCC2)cc1)c1ccc(-c2ccccc2)cc1 | 16 µg/mL | > 16 µg/mL | > 16 µg/mL | > 16 µg/mL | > 16 µg/mL | > 16 µg/mL | 
CN(Cc1ccc(-c2ccccc2)cc1)c1ccc(CN2CCSCC2)cc1 | 8 µg/mL | 0.5 µg/mL (≈ 1.29 µM) | 8 µg/mL (≈ 20.6 µM) | > 16 µg/mL | > 16 µg/mL | 4 µg/mL (≈ 10.3 µM) | 
C[N+](C)(Cc1ccc(-c2ccccc2)cc1)c1ccc(CN2CCSCC2)cc1.[I-] | 16 µg/mL | 8 µg/mL | 16 µg/mL | 8 µg/mL | > 16 µg/mL | 16 µg/mL | 
c1ccc(-c2ccc(CNc3ccc(CN4CCSCC4)cc3)cc2)cc1 | 8 µg/mL | 0.5 µg/mL (≈ 1.33 µM) | 8 µg/mL (≈ 21.4 µM) | 8 µg/mL (≈ 21.4 µM) | > 16 µg/mL |  | 4 µg/mL (≈ 10.7 µM)
NNC(=O)c1ccncc1 [ISONIAZID] | 32 µg/mL | 0.25 µg/mL (≈ 1.82 µM) | 16 µg/mL (≈ 117 µM) | 32 µg/mL (≈ 233 µM) | 64 µg/mL (≈ 467 µM) | 32 µg/mL (≈ 233 µM) | 
CN[C@@H]1[C@H](O[C@H]2[C@H](O[C@H]3[C@H](O)[C@@H](O)[C@H](N=C(N)N)[C@@H](O)[C@@H]3N=C(N)N)O[C@@H](C)[C@]2(O)C=O)O[C@@H](CO)[C@H](O)[C@H]1O [STREPTOMYCIN] | >64 µg/mL | 0.5 µg/mL (≈ 0.86 µM) | 32 µg/mL (≈ 55 µM) | 16 µg/mL (≈ 27.5 µM) | 8 µg/mL (≈ 13.8 µM) | 4 µg/mL (≈ 6.88 µM) | 
